Lmaj promast = inhibitors of Leishmania major promastigote growth. Leishmania major promastigotes, resazurin fluorescence viability. inhibition, % at 10 µM. 200,000 tested, 9% active; in the data active means inhibition above about 50%;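 further: promastigotes grown with compound for 44 hours at 28 °C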
MT stabilize HCS = stabilizes microtubules in HeLa cells | HeLa tubulin immunostaining HCS, 24 h; share of cells brighter than vehicle mean+2SD | % tubulin-high responders, % at 10 µM | 200,000 tested, 0.83% active | AID 2205;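 active means plate Z-score above 3 for both tubulin-high and condensed-nucleus cell shares, with cell loss under 80%, at 10 µM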;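 further: anti alpha tubulin signal scored within the nucleus-defined area of each cell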
Autophagy HCS = autophagy modulation, high-content screen; MEF GFP-LC3 puncta imaging; test concentration mostly 10 µM; 190,000 tested, 0.98% active; calls only at 10 µM (by protocol);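 active means percentage of spot-positive cells more than 3 SD above its plate mean, without a fluorescence outlier flag or 80% toxicity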
Dynein transport = blocks dynein driven cargo transport along microtubules; 3617.4 mouse cells, GR-EGFP nuclear translocation imaging; test concentration mostly 20 µM; stimulated with dexamethasone, 1 µM; hits give low values; 220,000 tested, 0.47% active; z-score, hits read low;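 active means plate z-score of nuclear minus cytoplasmic receptor signal below a set negative limit, without overly bright fluorescence or cell loss, cut at about -3.5 in these data, passing the limit was not always enough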;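 further: z-score of nuclear minus cytoplasmic ring GR-EGFP intensity difference per well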
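medium = tetracycline-free induction medium containing charcoal-stripped FBS | probe or stimulus = dexamethasone, 1.0 µM final | timing = 48 h induction, then 1 h compound, then 30 min agonist, 37 °C | detection = automated 10x imaging of fixed Hoechst-stained cells | read-out basis = nuclear versus cytoplasmic GR-EGFP signal, averaged per well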
CHOP inh = CHOP inhibition in unfolded protein response. CHO-K1 CHOP-promoter luciferase, tunicamycin-induced, 15-18 h. 220,000 tested, 3.8% active. inhibition, % at 10 µM;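 active means compounds that reduced the stress-induced luciferase reporter signal by more than about 70% of percent inhibition, limit read from the data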
bCat nuc transl = beta-catenin nuclear translocation modulation. HeLa beta-catenin nuclear translocation, immunofluorescence imaging. nuclear translocation activity, % at 5 µM. 190,000 tested, 0.3% active;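 active means nuclear translocation activity above 50% at 5 µM, with a well cell count of 50 or more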;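 further: per-cell ratio of nuclear to cytoplasmic median beta-catenin stain intensity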
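Technique: fluorescence imaging of beta-catenin antibody stain plus DAPI / Material: human HeLa cell line / Incubation: compound treatment 24 h, 37°C, 5% CO2 / Read-out basis: % activation of per-cell nuclear versus cytoplasmic median beta-catenin signal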
A number is an active result; 0 = inactive; - = no result shown; + = active, no number. This is a sample that favours compounds with a hit; in the whole collection about 12% have one here.

SMILES | Lmaj promast | MT stabilize HCS | Autophagy HCS | Dynein transport | CHOP inh | bCat nuc transl
N/C(=N\O)c1ccccc1N1CCCCC1 | 0 | 0 | 0 | 0 | 0 | 0
Cc1ccc(C(=O)NC(=S)NNS(=O)(=O)c2ccccc2)cc1 | 0 | 0 | 0 | 0 | 0 | 0
Cc1oc2cc(O)ccc2c(=O)c1-c1cnn(-c2ccccc2)c1 | 0 | 0 | 0 | 0 | 0 | 0
CCCCOc1ccc(-c2nc(=S)[nH][nH]2)cc1 | 0 | 0 | 0 | 0 | 0 | -
CCC(=O)Nc1ccc(N2CCCCC2)c(C(=O)Nc2ccccc2C)c1 | 0 | 0 | 0 | 0 | 72.0 | 0
O=C(c1ccc(CN2CCc3ccccc3C2)cc1)N1CCCCC1 | 63 | 0 | 0 | 0 | 0 | 0
COc1ccc2nc(NC(=O)CSc3nc(C)cc(C)n3)sc2c1 | 51 | 0 | 0 | 0 | 0 | -
CCOc1ccc(OCC)c(S(=O)(=O)n2cc(C)nc2CC)c1 | 98.7 | 0 | 0 | 0 | 0 | 0
Cc1cc(NC(=O)NC2CC(=O)N(c3ccc4c(c3)OCCO4)C2)no1 (stereo not given) | 0 | 0 | 0 | 0 | 0 | 0
Cc1ccc(NC(=O)/C=C/c2ccc(Cl)cc2)nc1 | 0 | 21 | 0 | 0 | 0 | 0
Cc1ccc(C(=O)N[C@@H](C)CN2C3=NC[C@H](C)N3C[C@H]2Cc2ccc(O)cc2)cc1Br | - | - | - | 0 | 0 | 0
CCOC(=O)C1CCCN(C(=O)COC(=O)c2ccc(C#N)cc2)C1 (stereo not given) | 0 | 0 | 0 | 0 | 0 | 0
CCCCNC(=O)CCC(=O)Nc1ccc2nc(N3CCN(C)CC3)cc(C)c2c1 | 0 | 0 | 0 | 0 | 0 | 0
COc1ccc(C(=O)Oc2ccc(=O)n(-c3ccccc3)n2)cc1 | 0 | 0 | 0 | 0 | 0 | -
COC(=O)c1ccccc1NC(=O)CNc1cc(Cl)ccc1N1CCOCC1 | 80 | 0 | 0 | 0 | 0 | 0
O=C(CNC(=O)c1ccc(S(=O)(=O)N2CCCC2)cc1)N/N=C/c1c(Cl)cccc1Cl | 83 | 0 | 0 | 0 | 0 | 0
C=C(C)CSc1cc(C)nc2c(-c3ccccc3)c(C)nn12 | - | - | - | 0 | 0 | 0
Cc1cc(NC(=O)c2ccc(F)cc2F)n(-c2nc3ccccc3[nH]2)n1 | 0 | 0 | 0 | 0 | 0 | 0
COc1ccc(/C(O)=C2/C(=O)C(=O)N(CCCN(C)C)C2c2cccnc2)cc1 (stereo not given) | - | - | - | - | - | 0
COC1=C(Nc2ccc(O)cc2)C(=O)c2ccccc2C1=O | 53 | 0 | 0 | 0 | 0 | 0
CCOC(=O)c1sc(S(C)=O)c2c1CCc1conc1-2 (stereo not given) | - | - | - | 0 | 0 | 0
Oc1ccc(N=Nc2ccc3c(c2)OCCO3)c(O)c1 | - | - | - | 0 | 0 | 0
COc1ccc(S(=O)(=O)N2CCOCC2)cc1NC(=O)CSc1nnc2c(n1)[nH]c1ccccc12 | - | - | - | 0 | 0 | 0
O=C(NC1CCN(C(=O)N2c3ccccc3Sc3ccccc32)CC1)c1ccccc1Cl | 95.1 | 0 | 0 | 0 | 0 | 0
CCOP(=O)(OCC)c1nc(-c2cccc3ccccc23)oc1N1CCCCC1 | 0 | 0 | 0 | 0 | 0 | 0
SMILES | Lmaj promast | MT stabilize HCS | Autophagy HCS | Dynein transport | CHOP inh | bCat nuc transl
Cc1ccc(N=Cc2nc(/C=C/c3cccc([N+](=O)[O-])c3)oc2O)cc1 | 0 | 0 | + | 0 | 0 | 0
COC(=O)c1c(NC(=O)C2CC2)sc2c1CCCC2 | 0 | 0 | 0 | 0 | 77 | 0
COc1ccccc1NC(=O)C1=C(C)Nc2nc(-c3cccs3)nn2C1c1cccc(O)c1 (stereo not given) | 0 | 0 | + | 0 | 0 | 0
CSc1cccc(NC(=O)CN(C2CCCCC2)S(C)(=O)=O)c1 | 0 | 0 | 0 | 0 | 0 | 0
CN(C(=O)c1cc2c(s1)-c1ccccc1S(=O)(=O)C2)c1ccccc1 | - | - | - | 0 | 0 | 0
Cc1ccc(NC(=O)C(=O)NCCN2CCN(S(=O)(=O)c3ccccc3)CC2)cc1C | 0 | 0 | 0 | 0 | 0 | 0
Cc1ccc2c(c1)C(=C(C#N)C#N)C(=O)N2CCN1CCCCC1 | - | - | - | 0 | 0 | 0
Cc1cc(C)c2nc(NNC(=O)c3ccc(S(=O)(=O)N4CCCC(C)C4)cc3)sc2c1 (stereo not given) | 97.5 | 0 | 0 | 0 | 0 | 0
